Reference: ChEMBL document CHEMBL1811881, “Development of 3-substituted-androsterone derivatives as potent inhibitors of 17β-hydroxysteroid dehydrogenase type 3” (Bioorg Med Chem, 2011)

Columns and labels:
Format in all cases: cell-based
[1] = molecular target: T1, 17-beta-hydroxysteroid dehydrogenase type 3 (Homo sapiens) (UniProt P37058); test: Inhibition of 17Beta-HSD3 expressed in homogenized HEK293 cells assessed as transformation of [14C]-4-androstene-3,17-dione into [14C]-testosterone in presence of NADPH at 0.1 uM
T1 sequence (whole entry): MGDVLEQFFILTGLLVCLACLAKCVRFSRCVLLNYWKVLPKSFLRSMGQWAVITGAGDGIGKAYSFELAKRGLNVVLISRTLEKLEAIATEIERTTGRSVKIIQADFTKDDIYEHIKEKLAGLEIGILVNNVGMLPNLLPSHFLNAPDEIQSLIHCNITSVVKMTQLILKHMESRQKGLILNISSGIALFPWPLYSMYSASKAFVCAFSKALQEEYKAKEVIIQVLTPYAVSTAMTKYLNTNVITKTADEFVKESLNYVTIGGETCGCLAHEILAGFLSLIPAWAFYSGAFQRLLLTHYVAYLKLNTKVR
How it was run: (§1)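 HEK-293 cells overexpressing 17β-HSD3 were briefly homogenized. The enzyme assay measured conversion of 50 nM [4-14C]-4-androstene-3,17-dione to [14C]-testosterone with NADPH in excess (5 mM). Inhibitor was dissolved in ethanol, and the ethanol-only control was used to derive % inhibition at each concentration. Error 10%.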

[2] = molecular target: T1, 17-beta-hydroxysteroid dehydrogenase type 3 (Homo sapiens); test: Inhibition of 17Beta-HSD3 expressed in homogenized HEK293 cells assessed as transformation of [14C]-4-androstene-3,17-dione into [14C]-testosterone in presence of NADPH at 0.01 uM; how it was run: as §1
[3] = molecular target: T1, 17-beta-hydroxysteroid dehydrogenase type 3 (Homo sapiens); test: Inhibition of 17Beta-HSD3 expressed in homogenized HEK293 cells assessed as transformation of [14C]-4-androstene-3,17-dione into [14C]-testosterone in presence of NADPH at 1 uM; how it was run: as §1
[4] = molecular target: T1, 17-beta-hydroxysteroid dehydrogenase type 3 (Homo sapiens); test: Inhibition of 17Beta-HSD3 expressed in intact HEK293 cells assessed as transformation of [14C]-4-androstene-3,17-dione into [14C]-testosterone in presence of NADPH at 0.1 uM after 1 hr incubation
How it was run: (§2)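 HEK-293 cells were grown in MEM with 10% FBS at 37 °C under 5% CO2, seeded at 200,000 cells/well, and transfected with 2 µg/well of a 17β-HSD3 expression plasmid. Intact cells then got 50 nM [4-14C]-4-androstene-3,17-dione plus inhibitor in ethanol (0.5% v/v) for 1 h. Radiolabelled steroids were extracted from the medium and quantified. Triplicate; % transformation was used to derive IC50.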

[5] = molecular target: T1, 17-beta-hydroxysteroid dehydrogenase type 3 (Homo sapiens); test: Inhibition of 17Beta-HSD3 expressed in intact HEK293 cells assessed as transformation of [14C]-4-androstene-3,17-dione into [14C]-testosterone in presence of NADPH at 1 uM after 1 hr incubation; how it was run: as §2

COc1ccc(CN2C[C@]3(CC[C@@]4(C)[C@@H](CC[C@@H]5[C@@H]4CC[C@]4(C)C(=O)CC[C@@H]54)C3)OC2=O)cc1
inhibition [1]: 84%
inhibition [2]: 5%
inhibition [3]: 93%
inhibition [4]: 43%

C[C@@H]1CN(Cc2cccc(C(F)(F)F)c2)[C@@H](C)CN1C[C@@]1(O)CC[C@@]2(C)[C@@H](CC[C@@H]3[C@@H]2CC[C@]2(C)C(=O)CC[C@@H]32)C1
inhibition [1]: 89%
inhibition [2]: 31%
inhibition [5]: 78%

CN1CCN(C[C@@]2(O)CC[C@@]3(C)[C@@H](CC[C@@H]4[C@@H]3CC[C@]3(C)C(=O)CC[C@@H]43)C2)CC1
inhibition [1]: 0%
inhibition [2]: 0%
inhibition [3]: 40%
inhibition [4]: 2%

C[C@@H]1CN(Cc2cccc(Cl)c2)[C@@H](C)CN1C[C@@]1(O)CC[C@@]2(C)[C@@H](CC[C@@H]3[C@@H]2CC[C@]2(C)C(=O)CC[C@@H]32)C1
inhibition [1]: 84%
inhibition [2]: 26%
inhibition [5]: 55%

C[C@]12CC[C@](O)(CN3CCN(Cc4ccccc4)CC3)C[C@@H]1CC[C@@H]1[C@@H]2CC[C@]2(C)C(=O)CC[C@@H]12
inhibition [1]: 72%
inhibition [2]: 35%
inhibition [3]: 90%
inhibition [4]: 37%
inhibition [5]: 80%

CCCN(CCC)CCN1C[C@]2(CC[C@@]3(C)[C@@H](CC[C@@H]4[C@@H]3CC[C@]3(C)C(=O)CC[C@@H]43)C2)OC1=O
inhibition [1]: 10%
inhibition [2]: 0%
inhibition [3]: 62%
inhibition [4]: 8%

C[C@]12CC[C@@]3(C[C@@H]1CC[C@@H]1[C@@H]2CC[C@]2(C)C(=O)CC[C@@H]12)CN(CCO)C(=O)O3
inhibition [1]: 9%
inhibition [2]: 0%
inhibition [3]: 38%
inhibition [4]: 16%

C[C@]12CC[C@](O)(CN3CCCCC3)C[C@@H]1CC[C@@H]1[C@@H]2CC[C@]2(C)C(=O)CC[C@@H]12
inhibition [1]: 19%
inhibition [2]: 9%
inhibition [3]: 69%
inhibition [5]: 23%

C[C@]12CC[C@@]3(C[C@@H]1CC[C@@H]1[C@@H]2CC[C@]2(C)C(=O)CC[C@@H]12)CN(CCN1CCCCC1)C(=O)O3
inhibition [1]: 0%
inhibition [2]: 0%
inhibition [3]: 21%
inhibition [4]: 10%

Cc1cccc(OCCN2C[C@]3(CC[C@@]4(C)[C@@H](CC[C@@H]5[C@@H]4CC[C@]4(C)C(=O)CC[C@@H]54)C3)OC2=O)c1
inhibition [1]: 85%
inhibition [2]: 13%
inhibition [3]: 95%
inhibition [4]: 40%

CCCCN(CCCC)C[C@@]1(O)CC[C@@]2(C)[C@@H](CC[C@@H]3[C@@H]2CC[C@]2(C)C(=O)CC[C@@H]32)C1
inhibition [1]: 70%
inhibition [2]: 13%
inhibition [3]: 85%
inhibition [4]: 53%
inhibition [5]: 90%

C[C@]12CC[C@](O)(CN3CCN(Cc4cccc(Cl)c4)CC3)C[C@@H]1CC[C@@H]1[C@@H]2CC[C@]2(C)C(=O)CC[C@@H]12
inhibition [1]: 85%
inhibition [2]: 26%
inhibition [5]: 75%

C[C@]12CC[C@@]3(C[C@@H]1CC[C@@H]1[C@@H]2CC[C@]2(C)C(=O)CC[C@@H]12)CN(C1CCCCC1)C(=O)O3
inhibition [1]: 75%
inhibition [2]: 13%
inhibition [3]: 78%
inhibition [4]: 29%

C[C@@H]1CN(Cc2cccnc2)[C@@H](C)CN1C[C@@]1(O)CC[C@@]2(C)[C@@H](CC[C@@H]3[C@@H]2CC[C@]2(C)C(=O)CC[C@@H]32)C1
inhibition [1]: 47%
inhibition [2]: 17%
inhibition [5]: 58%

C[C@@H]1CN(Cc2cccc(SC(F)(F)F)c2)[C@@H](C)CN1C[C@@]1(O)CC[C@@]2(C)[C@@H](CC[C@@H]3[C@@H]2CC[C@]2(C)C(=O)CC[C@@H]32)C1
inhibition [1]: 88%
inhibition [2]: 18%
inhibition [5]: 58%

C[C@]12CC[C@](O)(CN3CCN(S(=O)(=O)c4cccc(C(F)(F)F)c4)CC3)C[C@@H]1CC[C@@H]1[C@@H]2CC[C@]2(C)C(=O)CC[C@@H]12
inhibition [1]: 82%
inhibition [2]: 21%
inhibition [5]: 71%

Cc1ccc(CN2C[C@]3(CC[C@@]4(C)[C@@H](CC[C@@H]5[C@@H]4CC[C@]4(C)C(=O)C(C)(C)C[C@@H]54)C3)OC2=O)cc1
inhibition [1]: 22%
inhibition [2]: 2%
inhibition [3]: 74%
inhibition [4]: 18%

Cc1ccc(CN2C[C@]3(CC[C@@]4(C)[C@@H](CC[C@@H]5[C@@H]4CC[C@]4(C)C(=O)CC[C@@H]54)C3)OC2=O)cc1
inhibition [1]: 81%
inhibition [2]: 17%
inhibition [3]: 93%
inhibition [4]: 38%

C[C@]12CC[C@](O)(CN3CCC(Cc4ccccc4)CC3)C[C@@H]1CC[C@@H]1[C@@H]2CC[C@]2(C)C(=O)CC[C@@H]12
inhibition [1]: 82%
inhibition [2]: 40%
inhibition [3]: 90%
inhibition [5]: 52%

CN(Cc1ccccc1)C[C@@]1(O)CC[C@@]2(C)[C@@H](CC[C@@H]3[C@@H]2CC[C@]2(C)C(=O)CC[C@@H]32)C1
inhibition [1]: 79%
inhibition [2]: 28%
inhibition [3]: 89%
inhibition [4]: 48%
inhibition [5]: 92%

C[C@]12CC[C@](O)(CN3CCN(Cc4cccnc4)CC3)C[C@@H]1CC[C@@H]1[C@@H]2CC[C@]2(C)C(=O)CC[C@@H]12
inhibition [1]: 33%
inhibition [2]: 10%
inhibition [5]: 63%

C[C@]12CC[C@](O)(CN3CCN(c4ccccc4)CC3)C[C@@H]1CC[C@@H]1[C@@H]2CC[C@]2(C)C(=O)CC[C@@H]12
inhibition [1]: 78%
inhibition [2]: 13%
inhibition [3]: 89%
inhibition [5]: 68%

CCN(CC)C[C@@]1(O)CC[C@@]2(C)[C@@H](CC[C@@H]3[C@@H]2CC[C@]2(C)C(=O)CC[C@@H]32)C1
inhibition [1]: 10%
inhibition [2]: 0%
inhibition [3]: 60%
inhibition [5]: 14%

Cc1cccc(S(=O)(=O)CCN2C[C@]3(CC[C@@]4(C)[C@@H](CC[C@@H]5[C@@H]4CC[C@]4(C)C(=O)CC[C@@H]54)C3)OC2=O)c1
inhibition [1]: 52%
inhibition [2]: 0%
inhibition [3]: 93%
inhibition [4]: 5%

C[C@]12CC[C@](O)(CN3CCN(Cc4cccc(SC(F)(F)F)c4)CC3)C[C@@H]1CC[C@@H]1[C@@H]2CC[C@]2(C)C(=O)CC[C@@H]12
inhibition [1]: 91%
inhibition [2]: 3%
inhibition [5]: 62%

C[C@]12CC[C@](O)(CN3CCN(C(=O)C4CCCCC4)CC3)C[C@@H]1CC[C@@H]1[C@@H]2CC[C@]2(C)C(=O)CC[C@@H]12
inhibition [1]: 75%
inhibition [2]: 19%
inhibition [5]: 70%

CCCN(CCN1C[C@]2(CC[C@@]3(C)[C@@H](CC[C@@H]4[C@@H]3CC[C@]3(C)C(=O)CC[C@@H]43)C2)OC1=O)C(=O)CC
inhibition [1]: 35%
inhibition [2]: 0%
inhibition [3]: 80%
inhibition [4]: 25%

C[C@]12CC[C@](O)(CN3CCC(N4CCCCC4)CC3)C[C@@H]1CC[C@@H]1[C@@H]2CC[C@]2(C)C(=O)CC[C@@H]12
inhibition [1]: 4%
inhibition [2]: 0%
inhibition [3]: 69%
inhibition [5]: 20%

CCN(CCN1C[C@]2(CC[C@@]3(C)[C@@H](CC[C@@H]4[C@@H]3CC[C@]3(C)C(=O)CC[C@@H]43)C2)OC1=O)Cc1ccccc1
inhibition [1]: 71%
inhibition [2]: 14%
inhibition [3]: 93%
inhibition [4]: 40%

C[C@]12CC[C@@]3(C[C@@H]1CC[C@@H]1[C@@H]2CC[C@]2(C)C(=O)CC[C@@H]12)CN(CCC(CN1CCOCC1)OC(=O)CCC1CCCC1)C(=O)O3 (some centres not stated)
inhibition [1]: 79%
inhibition [2]: 2%
inhibition [3]: 94%
inhibition [4]: 49%

CCN(CCN1C[C@]2(CC[C@@]3(C)[C@@H](CC[C@@H]4[C@@H]3CC[C@]3(C)C(=O)CC[C@@H]43)C2)OC1=O)C1CCCCC1
inhibition [1]: 21%
inhibition [2]: 2%
inhibition [3]: 72%
inhibition [4]: 2%

C[C@]12CC[C@@]3(C[C@@H]1CC[C@@H]1[C@@H]2CC[C@]2(C)C(=O)CC[C@@H]12)CN(CCBr)C(=O)O3
inhibition [1]: 69%
inhibition [2]: 17%
inhibition [3]: 93%
inhibition [4]: 31%
